The subject of series [1] is MDA‐MB‐231. Put plainly: CellTiter‐Blue cell viability assay. Format: cell-based, human. The following applies: read-out: IC50 (µM) MDA‐MB‐231, 24 h, peptide 0.01 to 100 µM, serum‐free medium. The essentials:
(§1)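 Cells were seeded per mL as follows: BT‑20, SKBR3 and Hs68 at 1.5×10⁵; BT‑474 at 3.0×10⁵; MCF 10A at 4.0×10⁵; MDA‑MB‑231 at 1.0×10⁵. After 24 h, wells were PBS‑washed twice and exposed to test compound in complete serum‑free medium for 24 h at 37 °C, 5% CO₂. CellTiter‑Blue was added for 3 h and fluorescence read at 560/590 nm. Untreated cells set 100%, 1% Triton X‑100 set 0%. IC50 came from a log(inhibitor)–normalized response fit, using independent cultures on different days.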

Series [2] relates to BT‐20. The series is described as follows: CellTiter‐Blue cell viability assay. Format: cell-based, human. Conditions: read-out: IC50 (µM) BT‐20, 24 h, peptide 0.01 to 100 µM, serum‐free medium. The method, boiled down: as §1
The subject of series [3] is BT‐474. Put plainly: CellTiter‐Blue cell viability assay. The series is classed as cell-based, human. Conditions: read-out: IC50 (µM) BT‐474, 24 h, peptide 0.01 to 100 µM, serum‐free medium. The method, boiled down:
as §1

Series [4] deals with SKBR3. The series is described as follows: CellTiter‐Blue cell viability assay. Format: cell-based, human. Conditions: read-out: IC50 (µM) SKBR3, 24 h, peptide 0.01 to 100 µM, serum‐free medium. The method, boiled down:
as §1

In series [5] the test system is MCF 10A. Put plainly: CellTiter‐Blue cell viability assay. The series is classed as cell-based, human. Conditions: read-out: IC50 (µM) MCF 10A, 24 h, peptide 0.01 to 100 µM, serum‐free medium. The essentials:
as §1

Series [6] concerns Hs68. The series is described as follows: CellTiter‐Blue cell viability assay. Conditions: read-out: IC50 (µM) Hs68, 24 h, peptide 0.01 to 100 µM, serum‐free medium. The series is classed as cell-based, human. The essentials:
as §1

The subject of series [7] is human red blood cells (RBCs). Put plainly: Hemolytic activity. The series is classed as cell-based. Conditions: 100 µM peptide, human RBCs 0.25% v/v in PBS pH 7.4, 24 h, 37 °C. The method, boiled down: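 Blood spun 1000 g for 10 min at 4 °C and washed three times. RBCs held at 0.25% v/v in PBS pH 7.4 with a peptide series (0.01–100), 24 h at 37 °C with gentle agitation. After spinning 1000 g for 5 min at 4 °C, supernatant hemoglobin read at A415. PBS is 0% and 1% Triton X‐100 is 100%; melittin served as peptide control. % = (A − Aneg)/(Apos − Aneg) × 100.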

Series [8] has as its system MDA‐MB‐231. The series is described as follows: Internalization of CF‐labeled peptide, flow cytometry and confocal microscopy. Conditions: CF‐labeled peptide 1 µM, flow cytometry. Format: cell-based, human. The method, boiled down:
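Cells seeded 5.0 × 10⁴ per well for 24 h, then washed. Exposed to CF‐labelled peptide (final 1) for 15, 60, 360 and 1440 min at 37 °C, 5% CO₂. Collected and washed; 10 000 cells read by flow cytometry, with autofluorescence subtracted. Duplicates on three independent days.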

Peptide text beside a SMILES is read from it.

As to `C[C@H](NC(=O)[C@H](CCCCN)NC(=O)[C@H](Cc1ccc(O)cc1)NC(=O)[C@H](CCCCN)NC(=O)[C@H](CCCCN)NC(=O)[C@H](CCCCN)NC(=O)[C@H](Cc1ccc(O)cc1)NC(=O)[C@H](CCCNC(=N)N)NC(=O)[C@H](CCCCN)NC(=O)[C@@H](N)CCCCN)C(=O)N[C@@H](Cc1ccc(O)cc1)C(=O)N[C@@H](CCCCN)C(=O)N1CCC[C@H]1C(=O)N[C@@H](Cc1ccc(O)cc1)C(=O)N[C@@H](CCCCN)C(=O)N[C@@H](CCCCN)C(=O)N[C@@H](CCCCN)C(=O)N[C@@H](CCCCN)C(=O)N[C@@H](CCCCN)C(=O)N[C@@H](Cc1ccccc1)C(N)=O` [vCPP0275] (H-KKRYKKKYKAYKPYKKKKKF-NH2), the IC50 in series [1] was over 100 µM; in series [2], 44.8 ± 1.1 µM; in series [3], over 100 µM; in series [4], 34 ± 1 µM; in series [5] it was over 100 µM; in series [6], over 100 µM. In addition, the “H max (% hemolysis at the highest concentration tested)” value in series [7] is listed as 14.6 ± 0.9%.

Regarding `CC(C)C[C@H](NC(=O)CNC(=O)[C@H](CC(C)C)NC(=O)[C@H](CC(C)C)NC(=O)[C@H](CCC(N)=O)NC(=O)[C@H](CCCNC(=N)N)NC(=O)[C@H](CC(C)C)NC(=O)[C@@H](NC(=O)[C@H](CC(C)C)NC(=O)[C@H](CCCNC(=N)N)NC(=O)[C@@H](N)CCCNC(=N)N)[C@@H](C)O)C(=O)NCC(=O)N[C@@H](CO)C(=O)N[C@@H](CCCNC(=N)N)C(=O)N[C@@H](CCCNC(=N)N)C(=O)N[C@@H](CCCNC(=N)N)C(=O)N[C@@H](CCCNC(=N)N)C(=O)N[C@@H](CCCNC(=N)N)C(=O)N[C@@H](CO)C(=O)N[C@@H](CCCNC(=N)N)C(N)=O` [vCPP0769] (H-RRLTLRQLLGLGSRRRRRSR-NH2), the 50% inhibitory concentration (IC50) amounted to 9 ± 0.1 µM in series [1]; 3.5 ± 1.5 µM in series [2]; 37.5 ± 1.7 µM in series [3]; 21.1 ± 2 µM in series [4]; 55.4 ± 1.7 µM in series [5]; 53.4 ± 0.7 µM in series [6]. The “H max (% hemolysis at the highest concentration tested)” value in series [7] turned out to be 56.2 ± 1.5%.

For “CF‐WRRRYRRWRRRRRWRRRPRR‐amide [CF‐vCPP2319]”, in series [8], the “Fluorescence intensity decay with time, MDA‐MB‐231” value is reported as “decreases slowly during 24 h”.

The values are drawn from article PMC9298314 (The Febs Journal, 2021).
